Screens as filed in PubChem.
Rows were chosen to be rich in hits. Some 4.1% of all compounds tested hit in one or more screens of this group.
KCNQ1 pot – potentiators or activators of KCNQ1 channel, primary screen, cell-based, thallium flux, high-throughput | CHO-K1 KCNQ1, thallium flux FluxOR fluorescence; hits give high values | Potassium voltage-gated channel subfamily KQT member 1 (Homo sapiens), P51787 | B-score at 10 µM | 310,000 tested, 0.35% active;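 active = fluorescence ratio B-score, a plate-corrected score, at least three library SD, with initial intensity B-score within 5 SD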
Target sequence (P51787 whole entry, looked up): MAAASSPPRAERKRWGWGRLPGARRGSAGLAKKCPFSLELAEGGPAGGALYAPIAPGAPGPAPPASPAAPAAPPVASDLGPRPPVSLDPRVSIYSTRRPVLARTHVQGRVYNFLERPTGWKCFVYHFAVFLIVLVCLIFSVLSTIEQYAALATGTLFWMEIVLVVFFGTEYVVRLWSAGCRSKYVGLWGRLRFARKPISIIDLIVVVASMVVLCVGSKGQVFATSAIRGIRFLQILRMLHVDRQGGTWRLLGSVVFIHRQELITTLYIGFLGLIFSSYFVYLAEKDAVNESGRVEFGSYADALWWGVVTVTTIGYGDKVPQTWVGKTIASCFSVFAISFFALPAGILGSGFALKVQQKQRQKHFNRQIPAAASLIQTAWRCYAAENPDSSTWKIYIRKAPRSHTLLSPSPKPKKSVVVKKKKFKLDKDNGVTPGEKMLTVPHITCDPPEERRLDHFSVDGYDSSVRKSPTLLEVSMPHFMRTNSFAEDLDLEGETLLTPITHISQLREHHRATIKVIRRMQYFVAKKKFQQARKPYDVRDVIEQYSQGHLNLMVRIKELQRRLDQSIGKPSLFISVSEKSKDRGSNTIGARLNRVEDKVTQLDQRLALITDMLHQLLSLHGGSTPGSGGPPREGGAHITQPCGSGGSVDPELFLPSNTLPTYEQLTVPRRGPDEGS
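assay system = CHO-K1 cells stably expressing KCNQ1 | medium = assay buffer, equal DMSO in all wells | timing = 37 °C overnight plating, 90-min dark dye load, 20-min compound pretreatment | measured by = kinetic FluxOR thallium fluorescence, 10-s 1-Hz baseline, 110-s post-stimulus read | measure = fluorescence change relative to baseline, converted to B score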
hERG protect – hERG rescue from dofetilide block, primary screen, cell-based, CHO-hERG, FluxOR thallium flux, dofetilide IC70; 310,000 tested, 0.51% active; dofetilide IC70 present; activation (rescue from dofetilide block), less the hit threshold, % at 10 µM;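 active = activation above the mean of controls blocked by dofetilide plus 5 SD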;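 also: thallium influx through hERG after potassium depolarization seen as dye fluorescence rise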
KCNQ1 inh – inhibitors of human KCNQ1 channel, primary screen, cell-based, thallium flux, high-throughput. CHO-K1 KCNQ1, FluxOR thallium flux fluorescence; hits give high values. 310,000 tested, 1.3% active. B-score at 10 µM;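 active = compounds whose thallium flux B-score, printed positive for inhibition, exceeds three library SD while starting fluorescence stays within three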;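 also: channel opened by potassium depolarization with thallium stimulus after 20 min compound exposure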
KCNK9 block – KCNK9 potassium channel inhibitors, primary screen, HEK293 cells, thallium flux; Potassium channel subfamily K member 9 (Homo sapiens), Q9NPC2; FluxOR thallium flux fluorescence; hits give low values; B-score at 10 µM; 310,000 tested, 1.2% active;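 active = ratio B-score over 3 SD below the library mean, with starting fluorescence within 5 SD of its mean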;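 also: negative B-score means less thallium flux so channel inhibition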
KCNK3 inh – human KCNK3 channel inhibitors, primary screen, CHO cells, FluxOR thallium flux, B-score | 340,000 tested, 0.84% active | Potassium channel subfamily K member 3 (Homo sapiens), O14649 | FluxOR fluorescence; hits give low values | B-score at 10 µM;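 active = B-score under library mean minus 4 SD, starting fluorescence ratio at most library mean plus 5 SD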;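 also: more negative B-score means stronger inhibition of thallium flux through KCNK3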
KCC2 mod – KCC2 cotransporter modulators, thallium flux, primary screen, cell-based, HEK293 KCC2, FluoZin-2 fluorescence, MLSMR. Solute carrier family 12 member 5 (Homo sapiens), Q9H2X9. KCC2 cells, thallium flux FluoZin-2 fluorescence. B-score of Tl+ flux slope (higher = more flux/activation; lower = inhibition) at 10 µM. 190,000 tested, 2.2% active. AID 1456, 2008;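 active = thallium flux slope and its plate-corrected score both differing from the plate sample mean at a set confidence after two filtering rounds, in either direction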;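 also: slope of fluorescence scaled to starting intensity during 10 to 20 s after thallium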
KCNQ1 block val – KCNQ1 potassium channel inhibitors, confirmation, cell-based, Tl flux, duplicate; shares compounds with KCNQ1 inh; KCNQ1 cell line, FluxOR thallium flux fluorescence; inhibition, % at 10 µM; 1,600 tested, 93% active; AID 588353, 2011;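 active = primary screen active, with duplicate mean exceeding buffer control mean plus 3 SD of buffer wells, cut at about 28% in these data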;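 also: 0% = buffer control ratio and 100% = XE991 inhibitor control ratio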
CHO Tl flux – thallium flux effects in parental CHO cells, counter-screen for KCNQ1 inhibitor project, cell-based, Tl flux | AID 588366, 2011 | parental CHO-K1, FluxOR thallium flux fluorescence ratio; hits give low values; zero means no signal rise above baseline | 1,600 tested, 21% active | shares compounds with KCNQ1 inh | fluorescence ratio (Tl flux) at 10 µM;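 active = mean of duplicate thallium-flux fluorescence ratios in parental host cells more than 5 SD below the buffer control mean, cut at about 0.38 in these data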;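 also: ratio is peak minus minimum fluorescence divided by baseline fluorescence; actives read low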
KCNQ1 ephys val – KCNQ1 channel inhibitors, confirmation, orthogonal assay, cell-based, automated electrophysiology | KCNQ1-CHO cells, automated patch clamp current | 490 tested, 20% active | shares compounds with KCNQ1 inh | calls only at 10 µM;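 active = KCNQ1 current drop exceeding 3 SD of negative control wells, seen in both duplicate runs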;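 also: steady state current during a 2 s step from -80 to +40 mV; negative values mean current inhibition and positive values mean potentiation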
KCNQ2 spec – KCNQ2 channel inhibition, selectivity assay for KCNQ1 inhibitor project, cell-based; shares compounds with KCNQ1 inh; AID 651746, 2012; inhibition, % at 10 µM; KCNQ2 cells, FluxOR thallium flux fluorescence; 1,600 tested, 71% active;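 active = mean percent inhibition of the KCNQ2 thallium signal more than 5 SD above the buffer-only control wells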;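 also: KCNQ2 expressed in CHO cells; 0% = buffer control wells and 100% = XE-991 inhibitor control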
KCNQ1-KCNE1 inh – KCNQ1/KCNE1 channel inhibition, selectivity assay for KCNQ1 inhibitor project, CHO-K1 cells, thallium flux, FluxOR | FluxOR thallium flux fluorescence | AID 652147, 2013 | inhibition, % at 10 µM | shares compounds with KCNQ1 inh | 1,600 tested, 77% active;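 active = mean percent inhibition of duplicate wells above the buffer-only control mean plus 3 SD of those controls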;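 also: 0% = buffer only wells and 100% = XE-991 inhibitor control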
KCNK9 block conf – KCNK9 potassium channel inhibitors, confirmation, HEK293 cells, thallium flux, duplicate; shares compounds with KCNK9 block; FluxOR thallium flux fluorescence; inhibition, % at 10 µM; 4,900 tested, 43% active;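 active = thallium signal inhibited by more than 5 SD of the compound-free buffer control wells, on both duplicate plates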;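 also: 0% = assay buffer control wells without compound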
Kir21 sel – mouse Kir2.1 channel inhibition, confirmation, selectivity assay for KCNK9 modulator project, cell-based, HEK293, thallium flux | shares compounds with KCNK9 block | 4,900 tested, 4% active | Kir2.1 cells, FluxOR thallium flux fluorescence | AID 492993, 2010 | inhibition, % at 10 µM;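 active = thallium signal drop more than 5 SD beyond the mean of the no-compound control wells, seen in both duplicate plates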;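 also: signal is fluorescence rise after thallium addition divided by baseline fluorescence; plate controls were assay buffer only for no effect and full block by chlorpromazine control for full effect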
KCNK9 uninduced – thallium flux in non-induced HEK293 cells, confirmation, counter-screen for KCNK9 inhibitor project, cell-based, second counter screen, non-induced KCNK9-HEK293; 4,900 tested, 40% active; FluxOR thallium flux; AID 492997, 2010; inhibition, % at 10 µM; shares compounds with KCNK9 block;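 active = thallium signal drop beyond 5 SD of the untreated control mean, on both duplicate plates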;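 also: plate controls were buffer only IC0 wells for no effect and SID17386958 at its maximal inhibitory level for full effect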
Numbers without * were called inactive; i = inactive; . = no result given; + = active, no number.

SMILES	KCNQ1 pot	hERG protect	KCNQ1 inh	KCNK9 block	KCNK3 inh	KCC2 mod	KCNQ1 block val	CHO Tl flux	KCNQ1 ephys val	KCNQ2 spec	KCNQ1-KCNE1 inh	KCNK9 block conf	Kir21 sel	KCNK9 uninduced
COc1ccc(CCNC(=O)[C@H](C)N2C(=O)N3CCc4c([nH]c5ccccc45)[C@@]3(C)C2=O)cc1	i	-14	i	i	i	.	.	.	.	.	.	.	.	.
CCN(CC)CCSc1nnc2c3ccccc3n(CCc3ccccc3)c2n1	i	-14	i	i	i	.	.	.	.	.	.	.	.	.
Cc1onc(-c2ccccc2)c1C(=O)OCC(=O)NC(C)c1ccc(Cl)cc1 (stereo not drawn)	.	.	.	.	i	.	.	.	.	.	.	.	.	.
CC(=O)Oc1ccc([C@@H]2COc3c(ccc4c3C=CC(C)(C)O4)C2)c(OC(C)=O)c1	i	-10	7*	i	i	.	136*	0.42	.	90%*	78%*	.	.	.
CCc1cccc(OCC(=O)Nc2ccc(C)c(S(=O)(=O)N3CCCCCC3)c2)c1	i	-6	10*	i	i	.	122*	0.45	i	116%*	106%*	i	i	33%*
COc1ccc2oc(/C=C/N(C)C)c(C(=O)c3ccc(Cl)cc3)c2c1	i	-15	6*	i	i	0.38	114*	0.35*	.	139%*	145%*	.	.	.
N#Cc1c(N)nc2c(c1-c1ccc3c(c1)OCO3)CCc1ccccc1-2	i	-5	13*	-11*	i	-2	120*	0.35*	.	109%*	181%*	31%*	i	30%*
O=C(OCC(=O)N(C1CCCCC1)C1CCCCC1)c1ccccc1O	i	-7	7*	-9.4*	i	.	116*	0.4	+	124%*	179%*	37%*	i	24%*
Cc1ccc2ncc(S(=O)(=O)c3ccccc3)c(N3CCCCC3C)c2c1 (stereo not drawn)	i	-21	7*	i	i	.	126*	0.32*	.	131%*	+	.	.	.
Cc1ccc(/C=N/n2cnc3sc(C)c(C)c3c2=O)o1	i	-9	i	i	i	0.46	.	.	.	.	.	i	i	i
Cc1ccccc1Nc1nc(NCc2ccco2)c2ccccc2n1	i	-25	14*	-12*	-14*	-0.77	162*	0.37*	.	115%*	+	54%*	85%*	40%*
Cc1ccccc1NC(=O)c1ccc2c(c1)OCCO2	i	-4	i	i	i	0.99	.	.	.	.	.	.	.	.
Cn1ncc(Cl)c1C(=O)N1CCN(c2ccc(Cl)c(Cl)c2)CC1	i	-20	12*	-10*	i	.	120*	0.43	i	98%*	87%*	42%*	i	26%*
Cc1ccccc1CN1CCN(S(=O)(=O)c2ccc(Cl)s2)CC1	i	-14	6*	i	i	.	90*	0.37*	.	122%*	118%*	i	i	29%*
COC(=O)CSc1nc2c(c(-c3ccc(C)o3)c1C#N)CCCC2	i	-3	i	i	i	0.14	.	.	.	.	.	.	.	.
CC(C)Cn1c2c(c(O)c(C(=O)Nc3nccs3)c1=O)CCCC2	i	-6	7*	-8.3*	i	2.3	100*	0.45	i	112%*	166%*	44%*	i	27%*
COc1cc2ccccc2cc1C(=O)Nc1ccccc1N1CCCC1	i	-14	20*	-9*	i	.	99*	0.46	i	82%*	110%*	35%*	i	34%*
COc1ccc(CNC(=O)c2ccccc2C(=O)O)cc1	i	-2	i	i	i	0.13	.	.	.	.	.	.	.	.
O=C(CSCc1cnn(-c2ccccc2)c1-n1cccc1)NCc1cccs1	i	-7	7*	i	i	-1.8	64*	0.5	.	i	102%*	i	i	i
COc1cc(C(=O)COC(=O)C2CCN(c3ccc(C(F)(F)F)cn3)CC2)ccc1OC(F)F	i	-17	6*	i	i	.	62*	0.48	.	115%*	62%*	.	.	.
COc1ccc(CN2CCC(Oc3cc(C(=O)NC4CC4)ccc3OC)CC2)c(O)c1	i	-18	i	i	i	.	.	.	.	.	.	.	.	.
